The subject of experiment [1] is CCRF-CEM. Put plainly: Cytotoxicity against human CCRF-CEM cells by XTT assay. It counts as functional, cell-based. The gist of the method:
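CCRF-CEM human leukemia cells were exposed to 0.001 to 100 μM to build dose–response curves, read by XTT proliferation assay. IC50 was taken from the curves. Only agents giving at least 80% inhibition in a 100 μM screen were taken forward. An equivalent DMSO concentration was the negative control and viability reference, and doxorubicin was the positive control.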
A general note: Tetrazolium dyes change colour on reduction, which living cells bring about.

For experiment [2], the system named is CCRF-CEM. Kind of experiment: Cytotoxicity against human CCRF-CEM cells at 100 uM by XTT assay. It counts as functional, cell-based. A digest of the protocol: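 Human CCRF-CEM leukemia cells; single fixed concentration of 100 μM. Proliferation inhibition was read by XTT assay and expressed as inhibition rate. Viability was referenced to an equivalent DMSO concentration as negative control. Doxorubicin served as positive control.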

Structures are written as SMILES. The source made the active and inactive calls. The calls are words filed in the database; no cut-off is given here.

For the compound `C[C@H](CC[C@@]1(O)O[C@H]2C[C@H]3[C@@H]4CC=C5C[C@@H](O[C@@H]6O[C@H](CO)[C@@H](O[C@@H]7O[C@@H](C)[C@H](O[C@@H]8O[C@@H](C)[C@H](O)[C@@H](O)[C@H]8O)[C@@H](O)[C@H]7O)[C@H](O)[C@H]6O[C@@H]6O[C@@H](C)[C@H](O)[C@@H](O)[C@H]6O)CC[C@]5(C)[C@H]4CC[C@]3(C)[C@H]2[C@@H]1C)CO[C@@H]1O[C@H](CO)[C@@H](O)[C@H](O)[C@H]1O` [DICHOTOMIN], the IC50 in the experiment with CCRF-CEM [1] was 0.59 µM.
With `CC1=C(CC[C@@H](C)CO[C@@H]2O[C@H](CO)[C@@H](O)[C@H](O)[C@H]2O)O[C@H]2C[C@H]3[C@@H]4CC=C5C[C@@H](O[C@@H]6O[C@H](CO)[C@@H](O[C@@H]7O[C@@H](C)[C@H](O[C@@H]8O[C@@H](C)[C@H](O)[C@@H](O)[C@H]8O)[C@@H](O)[C@H]7O)[C@H](O)[C@H]6O[C@@H]6O[C@@H](C)[C@H](O)[C@@H](O)[C@H]6O)CC[C@]5(C)[C@H]4CC[C@]3(C)[C@@H]12`, inhibition in the experiment with CCRF-CEM [1] was half-maximal at 6.52 µM (IC50).
As for `C[C@H](CC[C@@]1(O)O[C@H]2C[C@H]3[C@@H]4CC=C5C[C@@H](O[C@@H]6O[C@H](CO)[C@@H](O)[C@H](O[C@@H]7O[C@H](CO)[C@@H](O)[C@H](O)[C@H]7O)[C@H]6O[C@@H]6O[C@@H](C)[C@H](O)[C@@H](O)[C@H]6O)CC[C@]5(C)[C@H]4CC[C@]3(C)[C@H]2[C@@H]1C)CO[C@@H]1O[C@H](CO)[C@@H](O)[C@H](O)[C@H]1O`, half-maximal inhibition with CCRF-CEM [1] (IC50) was put at 1.77 µM.
For `CC1=CO[C@@]2(O[C@H]3C[C@H]4[C@@H]5CC=C6C[C@@H](O)C[C@@H](O[C@@H]7O[C@H](CO)[C@@H](O)[C@H](O[C@@H]8OC[C@@H](O)[C@H](O)[C@H]8O)[C@H]7O[C@@H]7O[C@@H](C)[C@H](O)[C@@H](O)[C@H]7O)[C@]6(C)[C@H]5CC[C@]4(C)[C@H]3[C@@H]2CO)[C@@H](O)[C@H]1O[C@@H]1O[C@H](C)[C@H](O)[C@H](O)[C@H]1O`, the outcome with CCRF-CEM [2] was inactive.
In the experiment on CCRF-CEM [1], `C[C@H](CCC1(O)OC2CC3C4CC=C5C[C@@H](O[C@@H]6O[C@H](CO)C(O[C@@H]7O[C@@H](CO)[C@H](O)[C@H]7O)[C@@H](O)[C@H]6O[C@@H]6O[C@@H](C)[C@H](O)[C@@H](O)[C@H]6O)CC[C@]5(C)C4CC[C@]3(C)C2[C@@H]1C)CO[C@@H]1O[C@H](CO)[C@@H](O)[C@H](O)[C@H]1O` (some centres not stated) [PARISAPONIN I] registered an IC50 of 1.23 µM.
Consider `CC(C)(O)CC[C@@H](O)[C@](C)(O)[C@H]1CC[C@@]2(O)C3=CC(=O)[C@@H]4C[C@@H](O)[C@@H](O)C[C@]4(C)[C@H]3CC[C@]12C`, for which the result in the experiment with CCRF-CEM [2] was inactive.
`COc1cccc2c1C(=O)c1c(O)c3c(c(O)c1C2=O)C[C@@](O)(C(=O)CO)C[C@@H]3O[C@H]1C[C@H](N)[C@H](O)[C@H](C)O1` [DOXORUBICIN] had an IC50 with CCRF-CEM [1] of 2.14 µM.
Take `C=C1CO[C@@]2(O[C@H]3C[C@H]4[C@@H]5CC=C6C[C@@H](O)C[C@@H](O[C@@H]7O[C@H](CO)[C@@H](O)[C@H](O[C@@H]8OC[C@@H](O)[C@H](O)[C@H]8O)[C@H]7O[C@@H]7O[C@@H](C)[C@H](O)[C@@H](O)[C@H]7O)[C@]6(C)[C@H]5CC[C@]4(C)[C@H]3[C@@H]2CO[C@@H]2O[C@H](CO)[C@H](O)[C@H](O)[C@H]2O)[C@@H](O)[C@H]1O[C@@H]1O[C@H](C)[C@H](O)[C@H](O)[C@H]1O`: the outcome in the experiment with CCRF-CEM [2] was inactive.
Same read-out and setting: the same measure for `C[C@@H]1O[C@@H](O[C@H]2[C@H](O[C@@H]3C[C@H](O)CC4=CC[C@H]5[C@@H]6C[C@@H]7O[C@@]8(OC[C@H](C)[C@H](O[C@@H]9O[C@H](C)[C@H](O)[C@H](O)[C@H]9O)[C@@H]8O)[C@@H](CO)[C@@H]7[C@@]6(C)CC[C@@H]5[C@]43C)O[C@H](CO)[C@@H](O)[C@@H]2O[C@@H]2OC[C@@H](O)[C@H](O)[C@H]2O)[C@H](O)[C@H](O)[C@H]1O`: “inactive”.
Regarding `C[C@H](CC[C@@]1(O)O[C@H]2C[C@H]3[C@@H]4CC=C5C[C@@H](O[C@@H]6O[C@H](CO)[C@@H](O[C@@H]7O[C@@H](CO)[C@H](O)[C@H]7O)[C@H](O)[C@H]6O[C@@H]6O[C@@H](C)[C@H](O)[C@@H](O)[C@H]6O)CC[C@]5(C)[C@H]4CC[C@]3(C)[C@@]2(O)[C@@H]1C)CO[C@@H]1O[C@H](CO)[C@@H](O)[C@H](O)[C@H]1O` [PARISYUNNANOSIDE A], the IC50 in the experiment on CCRF-CEM [1] came out at 6.68 µM.
Turning to `CC1=CO[C@@]2(O[C@H]3C[C@H]4[C@@H]5CC=C6C[C@@H](O)C[C@@H](O[C@@H]7O[C@H](CO)[C@@H](O)[C@H](O[C@@H]8OC[C@@H](O)[C@H](O)[C@H]8O)[C@H]7O[C@@H]7O[C@@H](C)[C@H](O)[C@@H](O)[C@H]7O)[C@]6(C)[C@H]5CC[C@]4(C)[C@H]3[C@@H]2CO[C@@H]2O[C@H](CO)[C@H](O)[C@H](O)[C@H]2O)[C@@H](O)[C@H]1O[C@@H]1O[C@H](C)[C@H](O)[C@H](O)[C@H]1O`, the outcome in the experiment on CCRF-CEM [2] was inactive.
In the case of `CC(C)(O)C(O)CC[C@](C)(O)[C@H]1CC[C@@]2(O)C3=CC(=O)[C@@H]4C[C@@H](O)[C@@H](O)C[C@]4(C)[C@H]3CC[C@]12C` (some centres not stated), the result with CCRF-CEM [2] was inactive.

The term IC50 denotes the concentration at which inhibition is half-maximal. Read a high IC50 as lower potency.

Source of the values: ChEMBL document CHEMBL2069207, “Polyhydroxylated steroidal glycosides from Paris polyphylla” (J Nat Prod, 2012).
